Experimental findings from PubChem BioAssay AID688 (PCMD, 2007) are described below.

In general, inhibition refers to the change of the read-out against control, counted positive when it falls.

About 250 (0.93%) of roughly 27,000 compounds were called active.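 The calls were made as follows: active = mutant luminescence inhibited past about 50% while wild type luminescence and mutant growth stay under set limits (limit read from the data); inconclusive = mutant versus wild type luminescence inhibition gap past a set limit; inactive = the rest.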 The list comes from a sample in which actives are over-represented; it also holds similar structures and randomly drawn compounds.

This assay can be described thus: GCN4-lacZ reporter reduction in eIF2B-epsilon mutant yeast, primary screen, S. cerevisiae, eIF2B-epsilon R284H, Beta-Glo luminescence (AID 688). Conditions: growth inhibition: measured here: mutant yeast growth, toxicity, concentration not given here; inhibition: stronger effect = higher value, screened at 25 µM (by protocol). The procedure, abridged:
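Material – yeast eIF2B-epsilon R284H mutant carrying GCN4–beta-galactosidase fusion · Medium – YPD yeast growth medium · Compound – one concentration, 25 µM, 0.25% DMSO · Times – 16 h at 30 °C exposure · Signal – Beta-Glo luminescence plus absorbance at 595 nm · Read-out – % inhibition of reporter signal and growth versus controls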
Turning to `N#CCSc1nc2c(c(=O)n1Cc1ccccc1)C1(CCCC1)Cc1ccccc1-2`, the inhibition was 9.23% (inactive).

On to `Cc1nn(C(C)CC(=O)O)c(C)c1C` (configuration not stated), for which the inhibition is 18.6% (inactive).

For `C=CCNC(=O)CCCC(=O)NCC=C`, the growth inhibition stood at -4.76% and the inhibition is -58.7% (inactive).

As to `COCCNS(=O)(=O)c1cc(Br)ccc1OC`, the growth inhibition is 9.09% and the inhibition is 18.4% (inactive).

As for `O=C(O)CCSc1nnc(-c2ccccc2)n1-c1ccccc1`, the growth inhibition stood at -9.09% and the inhibition was 19.8% (inactive).

On to `COc1ccc(S(=O)(=O)N2CCCC(C(=O)N3CCN(C)CC3)C2)cc1C` (configuration not stated), for which the growth inhibition is 6.9% and the inhibition was -4.21% (inactive).

Consider `CCn1c(=O)cc(O)c2ccccc21`, for which the growth inhibition is 11.1% and the inhibition was 2.94% (inactive).

In the case of `O=c1/c(=C/c2ccc(CNS(=O)(=O)c3ccccc3)o2)sc2n1CCN=2`, the growth inhibition amounted to -8.62% and the inhibition was 62.4% (active).

For the molecule `Cc1ccc(C2(C(F)(F)F)N=C3Sc4cc(C)cc(C)c4N3C(=O)N2)cc1` (configuration not stated), the growth inhibition was -4.76% and the inhibition was 31.4% (inactive).

Regarding `C/C=C/C(=O)OCC(=O)Nc1ccc(F)cc1Cl`, the growth inhibition was -4.76% and the inhibition is 19.8% (inactive).

Take `CCCNC(=O)NCc1ccc(N2CCCC2=O)cc1`: the growth inhibition was 12.5% and the inhibition was 10.8% (inactive).

On to `CCC(=O)c1ccc(OCC(O)CN2CC(C)OC(C)C2)cc1` (configuration not stated), for which the growth inhibition was 4.55% and the inhibition is -8.08% (inactive).

Take `CC(C)COC(=O)c1ccc(NC(=O)C2C3C=CC(C3)C2C(=O)O)cc1` (configuration not stated): the growth inhibition amounted to 20.7% and the inhibition was 15.8% (inactive).

Consider `OCCN1CCOCCOCCN(CCO)CCN(CCO)CC1`, for which the growth inhibition came out at -9.52% and the inhibition was 13.5% (inactive).

Regarding `COC(=O)c1cccc(N(C(=O)c2ccco2)C(C(=O)NC2CCCC2)c2ccco2)c1` (configuration not stated), the inhibition is -17.9% (inactive).

Regarding `CCCCNC(=O)CCNC(=O)c1ccc(C(C)(C)C)cc1`, the growth inhibition is 22.6% and the inhibition was 20.7% (inactive).

Regarding `CC1(C)CC(=O)C=C(NCCCNC2CCCCC2)C1`, the growth inhibition was found to be 8.06% and the inhibition is 53.4% (active).

For the molecule `COc1ccc(Cl)cc1C(=O)Nc1ccc(N(C)C(C)=O)cc1`, the growth inhibition was 27.8% and the inhibition was 21.8% (inactive).

`COc1ccc(-c2nnc(SCC(=O)c3ccc4c(c3)OCCO4)o2)cc1`: the growth inhibition was determined as -27.1% and the inhibition is 9.99% (inactive).

Consider `CCN(CC)CCCN1C(=O)C(=O)/C(=C(/O)c2c(C)nc3ccccn23)C1c1ccc(C)o1` (configuration not stated), for which the growth inhibition turned out to be 3.45% and the inhibition was 7.68% (inactive).

Regarding `Cc1cccc(NC(=O)/C(=C\c2ccco2)NC(=O)c2ccccc2)c1`, the growth inhibition came out at 10.8% and the inhibition is 15.4% (inactive).

Turning to `COc1cc(OC)nc(NC(=O)CCl)n1`, the growth inhibition was determined as -16.7% and the inhibition was 3.82% (inactive).

Consider `O=C(CCCn1c(=O)oc2ccccc21)Nc1cccnc1`, for which the growth inhibition is -21.7% and the inhibition is 22.3% (inactive).

On to `Cc1cccc(NC(=O)C2CC(=O)OC23CCCC3)c1` (configuration not stated), for which the growth inhibition is 11.5% and the inhibition is -11.9% (inactive).

As for `CCOCCn1c(C(C)C)nc2ccccc21`, the inhibition is -14.4% (inactive).

Take `Cc1ccc(-c2nnn(CC(=O)N(CCO)C(C(=O)NC(C)(C)C)c3ccncc3)n2)cc1` (configuration not stated): the growth inhibition was determined as 14.8% and the inhibition is 23.7% (inactive).

With `CCOC(=O)CN1C(=O)C(=O)c2cc(C)ccc21`, the growth inhibition is -4.55% and the inhibition was 21.8% (inactive).

On to `COc1ccccc1N=C1SC(C)CN1C(=O)C1CCC1` (configuration not stated), for which the growth inhibition stood at 4.55% and the inhibition was 26.9% (inactive).

As for `CCc1nnc(NC(=O)CSc2nc3ccccc3c(=O)n2CCCOC)s1`, the growth inhibition was determined as -4.35% and the inhibition was -1.74% (inactive).

With `COC(=O)C1=C(C)Nc2ncnn2C1c1cccnc1` (configuration not stated), the growth inhibition came out at 10% and the inhibition was 1.7% (inactive).

As for `CCCCNS(=O)(=O)c1ccc(S(=O)(=O)n2cnc3ccccc32)cc1`, the growth inhibition was -31.6% and the inhibition was -22.7% (inactive).

As for `c1csc(-c2nc(-c3ccncc3)no2)c1`, the growth inhibition is 6.45% and the inhibition is 2.34% (inactive).

`CCCC(C)C(=O)Nc1ccc(NC(C)=O)cc1` (configuration not stated): the growth inhibition was 2.78% and the inhibition was 11.4% (inactive).

With `CCOC(=O)CSc1nncc2ccc(OC)c(OC)c12`, the inhibition was 50.1% (active).

Consider `Cc1sc2nc(SCC(N)=O)n(C)c(=O)c2c1C`, for which the growth inhibition is 6.45% and the inhibition is 20.9% (inactive).

Consider `Cc1cc(Oc2ccccc2)nc(N2CCOCC2)n1`, for which the growth inhibition is 5.41% and the inhibition is 12.4% (inactive).

Take `CCOc1ccc(NC(=O)CN(C)CC(=O)Nc2cccc(Cl)c2C)cc1OCC`: the growth inhibition was -23.8% and the inhibition is 30.2% (inactive).

On to `Cc1[nH][nH]c(=O)c1N=Nc1ccccc1`, for which the growth inhibition is 8.33% and the inhibition is 28.6% (inactive).

Turning to `CC(C)(C)NC(=O)Cn1c(SCC(=O)Nc2nccs2)nc2ccccc21`, the growth inhibition was found to be -29.4% and the inhibition was 0.21% (inactive).

For the molecule `COC(=O)C1=C(C(=O)OC)C2(OC1c1ccc(Br)cc1)C(=O)c1ccccc1C2=O` (configuration not stated), the growth inhibition is -26.3% and the inhibition is -2.75% (inactive).

Consider `O=C(O)c1cc(S(=O)(=O)N2CCCCCC2)c(Cl)cc1Cl`, for which the inhibition was 8.58% (inactive).

For the molecule `CCOc1ccc(N=C2SC(C(=O)O)CC(=O)N2C)cc1` (configuration not stated), the growth inhibition is 12% and the inhibition was 24.2% (inactive).

With `CCCC(=O)N(CCc1ccccc1)Cc1nc2ccccc2c(=O)[nH]1`, the growth inhibition was 19% and the inhibition was -3.55% (inactive).

As for `CC(C)(C)n1nnnc1C(c1ccc(Cl)cc1)N1CCSCC1` (configuration not stated), the growth inhibition is -17.4% and the inhibition is 13.7% (inactive).

Take `O=c1[nH]c2c(c(=O)n1Cc1ccccc1)CCC2`: the growth inhibition came out at 10.8% and the inhibition is 17.1% (inactive).

For `O=C(COc1ccccc1Cl)Nn1cnnc1`, the growth inhibition is -7.89% and the inhibition is 14.3% (inactive).

For the molecule `CCNC(=O)CN(c1ccc(C)cc1)S(=O)(=O)c1ccc(SC)cc1`, the growth inhibition is 13.8% and the inhibition is -15% (inactive).

On to `CCC(C(=O)NCc1ccc(OC)cc1)n1nc(C)n2c(cc3occc32)c1=O` (configuration not stated), for which the growth inhibition is -9.52% and the inhibition is 47% (inactive).

For the molecule `CCN(CC(=O)NC1CCS(=O)(=O)C1)c1nc(-c2cccnc2)nc2ccccc12` (configuration not stated), the growth inhibition stood at -30.9% and the inhibition is 20.1% (inactive).
